Assay results reported in publication PMC3031448 (Journal of natural products, 2009).

Tests used:
[1] = test system: methicillin-resistant Staphylococcus aureus 700787; assay: Antimicrobial broth dilution assay, MRSA; format: cell-based; settings: methicillin-resistant Staphylococcous aureus
In short: (§1)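 Broth microdilution in microtiter format at 37 °C against the ATCC strains, with MIC as the read-out. C. albicans was grown in Sabouraud dextrose broth; MRSA and P. aeruginosa were grown in cation-supplemented Mueller-Hinton broth.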

Plasma stability, human = format: in vitro ADME; settings: 3 h, both test concentrations
[2] = test system: Pseudomonas aeruginosa 27853; assay: Antimicrobial broth dilution assay, P. aeruginosa; format: cell-based
In short: as §1

Plasma protein binding = format: in vitro ADME; settings: both test concentrations
Plasma stability, mouse = format: in vitro ADME; settings: 3 h, both test concentrations
Solubility = format: physicochemical; settings: three physiologically relevant pH levels
Candida albicans 44506 = assay: Antimicrobial broth dilution assay, C. albicans; format: cell-based
In short: as §1

[3] = test system: PANC-1 human pancreatic carcinoma cells; assay: Cell cycle analysis by flow cytometry; format: cell-based; settings: PANC-1, 24 h, doses ≤ 46.5 μM
DNA = assay: Ethidium bromide displacement; format: binding

For `CC(=O)N(C)CCc1cc(Br)c(OCCCNc2ncn(C)c3ncnc2-3)c(Br)c1` [Aphrocallistin, aphrocallistin], the antimicrobial activity [1] was “did not show significant inhibition”, the plasma stability (Plasma stability, human) was “excellent stability” and the antimicrobial activity [2] was “did not show significant inhibition”. For the same compound, the protein binding (Plasma protein binding) was “moderate protein binding”, the plasma stability (Plasma stability, mouse) was “excellent stability” and the solubility (Solubility) was “high”. For the same compound, the antimicrobial activity (Candida albicans 44506) was “did not show significant inhibition”, the cell cycle arrest [3] was “induce G1 cell cycle arrest” and the cell cycle arrest ([3]; listed as aphrocallistin) was “significant cell cycle arrest at G1”. The “displacement of ethidium bromide (direct DNA binding)” value (DNA) was “no displacement of ethidium bromide was observed”.
